The record followed here is ChEMBL document CHEMBL4706643 (J Med Chem, 2021).

One may read the clearance as the volume of plasma or blood freed of the substance per unit of time. What is called pIC50 is the IC50 on a negative log10 scale, so that one unit is a factor of ten. One may read the Cmax as the maximum level reached in the sampled fluid or tissue.

For data set [1], the target named is T1, Hepatic sodium/bile acid cotransporter (Homo sapiens, UniProt Q14973).
T1 sequence (Q14973 whole entry): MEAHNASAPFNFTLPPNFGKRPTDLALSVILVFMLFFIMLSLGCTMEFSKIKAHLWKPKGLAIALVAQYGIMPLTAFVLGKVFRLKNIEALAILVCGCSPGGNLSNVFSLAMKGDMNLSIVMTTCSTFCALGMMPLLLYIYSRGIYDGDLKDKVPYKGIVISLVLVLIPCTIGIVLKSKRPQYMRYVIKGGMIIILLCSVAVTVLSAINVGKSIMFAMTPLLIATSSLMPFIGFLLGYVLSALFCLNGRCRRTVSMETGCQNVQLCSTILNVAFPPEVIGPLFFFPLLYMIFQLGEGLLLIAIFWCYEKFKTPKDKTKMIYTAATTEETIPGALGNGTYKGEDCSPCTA
As to the kind of experiment: Inhibition of human NTCP expressed in human HepG2 cells assessed as decrease in NTCP surface expression at 2 uM incubated for 2 hrs by DAPI staining based analysis. The data set is classed as cell-based. Particulars: hepg2, 2 h, 2 h; call rule not given here. The method, boiled down:
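HepG2-NTCP cells treated 2 h with DMSO, compound or TLCA at 2 μM, then immunostained for NTCP to assess cell-surface distribution.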

Data set [2] in a line: Clearance in C57BL/6 mouse at 5 mg/kg, iv. The data set is classed as ADME, organism-based. As to conditions: in vivo. The method, boiled down:
(§1)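 Male C57BL/6 mice (n = 3), single dose IV 5 mg/kg, IP 10 mg/kg or PO 10 mg/kg in DMSO:cremophor:0.9% NaCl 5:5:90; plasma parameters reported as means.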

Data set [3] can be described thus: Intrinsic clearance in rat liver microsomes at 1 uM preincubated for 5 mins followed by NADPH addition and measured upto 60 mins by LC-MS analysis. Particulars: time 65 min, read-out: CLH. The data set is classed as ADME, Microsome. (In general: Liver microsomes are a subcellular fraction often used to study metabolism.)
In data set [4] the target is T1, Hepatic sodium/bile acid cotransporter. Kind of data set: Inhibition of human NTCP-mediated [3H]-TCA uptake expressed in human HepG2 cells incubated for 2 hrs followed by substrate addition and measured for 10 mins by microbeta liquid scintillation counter analysis. It is filed as cell-based. A digest of the protocol:
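HepG2 cells expressing NTCP (human, mouse, monkey or tree shrew) seeded 4–6 h, PMM 20–24 h; compound 2 h, then Na+ Ringer's buffer with 2 μM 3H-TCA, 37 °C 10 min; PBS washes, lysis in 1% Triton X-100, scintillation counting. Single-concentration lines at 2 μM.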

The nature of data set [5]: Intrinsic clearance in human liver microsomes at 1 uM preincubated for 5 mins followed by NADPH addition and measured upto 60 mins by LC-MS analysis. Particulars: read-out: CLH. It is filed as ADME, Microsome. The method, boiled down:
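Human or mouse liver microsomes, final 1 mg/mL in 0.05 M phosphate buffer pH 7.4; compound final 1 μM, preincubated 37 °C 5 min, started with 1 mM NADPH; sampled at 0, 5, 15, 30, 60 min, methanol quench, −20 °C 1 h, centrifuged, supernatant by LC–MS.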

A short description of data set [6]: Immunosuppressive activity in C57B/L mouse spleen T cells assessed as inhibition of anti-CD3 induced T cell proliferation incubated for 48 hrs by CFSE staining based flow cytometric analysis. It is filed as tissue-based. A digest of the protocol: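 Spleen T cells from adult C57B/L mouse, CFSE-labelled, cultured in RPMI-1640 on anti-CD3-coated wells with compound or DMSO; stained with PE-anti-CD4 before flow cytometric proliferation analysis. Legend gives 48 h stimulation, methods 72 h; 2 μM compounds.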
On the technique in general: A flow cytometer gives signals particle by particle.

A short description of data set [7]: Cmax in C57BL/6 mouse at 10 mg/kg, po. It is filed as ADME, organism-based. The arrangement: route oral, dose 10 mg/kg. As to conditions: in vivo. The method, boiled down:
as §1

pIC50: −log10 of the molar value. “Also recorded” adds a separate entry of the source.

Take `CC[C@@H]1NC(=O)[C@H]([C@@H]2O[C@@H](Sc3cccc(OCc4ccccc4)c3)C[C@H]2C)N(C)C(=O)[C@H](C(C)C)N(C)C(=O)[C@H](CC(C)C)N(C)C(=O)[C@H](CC(C)C)N(C)C(=O)[C@@H](C)NC(=O)[C@H](C)NC(=O)[C@H](CC(C)C)N(C)C(=O)[C@H](C(C)C)NC(=O)[C@H](CC(C)C)N(C)C(=O)CN(C)C1=O`: in data set [1], the “inhibition (INH)” value was “Active; also recorded: Not Active”. This molecule came in with a clearance in data set [2] of 2.1 mL/min/kg. For the same molecule, the microsomal CLint at 1 µM in data set [3] turned out to be 2.2 µL/min/mg; in data set [5] it was 8 µL/min/mg. In data set [4], this molecule gave a pIC50 of 7.18. For the same molecule, the Activity result in data set [6] is given as “Non-Toxic”. The concentration in data set [7] peaked (Cmax) at 2290 ng/mL.
